Measured values collected from several papers.
Lines come from different studies, so protocols differ.

SMILES | assay | test system | setting | endpoint | result
Cc1cc2c(C(=O)O)cccc2n1-c1nc2c(c(NCc3ccccc3)n1)CCCN2 | metabolic stability | dog, liver microsomes | 1 µM, pH 7.4 | microsomal CLint | 1.15 µL/min/mg
C=CC(=O)NC1CCN(c2ncc3ncnc(Nc4ccc(Oc5ccc6c(c5)ncn6C)c(C)c4)c3n2)CC1 | – | – | pH 7.4 | logP | 4.7
Cc1ccc2c(c1)C(=O)[C@]1(O)CCN(c3ccc4nc(C)ccc4c3)C1=N2 | – | mouse, brain | intraperitoneal, 10 mg/kg, 30 min, single dose | concentration | 1000 nM
NCc1cc2c(cc1F)C(=O)N(C1CCC(=O)NC1=O)C2 (stereo not drawn) | – | male CD-1 mouse, plasma | intravenous, 1 mg/kg, 30 min | concentration | 33.2 ng/mL
NCc1ccc(-c2nn(Cc3ccccc3)c3ccccc23)o1 | – | male CD-1 mouse, plasma | intravenous, 5 mg/kg | half-life | 1.08 h
CC(C)n1ncc2c(C(=O)NCC3(C)CNC3)cc(C3CC3)nc21 | – | female BALB/c mouse, plasma | intraperitoneal, 50 mg/kg, 2 h | concentration | 2230 ng/mL
Cc1nsc(-c2nnc3n2CCN(C(=O)c2ccc(F)cc2)[C@@H]3C)n1 | – | – | – | logP | 1.5
Cc1cccc(CNC(=O)c2cn(CCNC(=O)c3ccccc3Sc3c([N+](=O)[O-])ncn3C)c3cc4c(cc3c2=O)OCO4)n1 | metabolic stability | cynomolgus monkey, blood | 1 µM, whole blood | half-life | 5.92 h
CONC(=O)c1cccc2c1cc(C)n2-c1nc2c(c(NCc3ccccc3)n1)CCCN2 | metabolic stability | dog, liver microsomes | 1 µM, pH 7.4 | microsomal CLint | 84 µL/min/mg
CN(C)C(=O)c1cc2cnc(Nc3ccc(-c4ccc5c(=O)cc(N6CCOCC6)oc5c4)cc3)nc2n1C1CCCC1.Cl | – | BALB/c mouse, plasma | oral, 20 mg/kg | half-life | 4.6 h
OCc1ccc(-c2nn(Cc3ccccc3)c3ccccc23)o1 | – | male CD-1 mouse, plasma | intraperitoneal, 30 mg/kg | half-life | 1.3 h
Cc1ccccc1CN1C(=O)C2=C(CCN(Cc3ccccc3)C2)N2CCN=C12 | potentiometric | water | – | logP | 3.09
Cc1nc2ccc(OCc3ccc(C(F)(F)F)cc3)cc2[nH]1 | – | male BALB/c mouse, brain | intravenous, 1 mg/kg, 3 h | concentration | 402 ng/g
O=C1CCC(N2Cc3cc(CO)c(F)cc3C2=O)C(=O)N1 (stereo not drawn) | – | male CD-1 mouse, plasma | intravenous, 1 mg/kg, 1.02 min | concentration | 1790 ng/mL
O=C(O)CC[C@H](NC(=O)N[C@@H](CCCCNC(=O)[C@H](Cc1ccc2ccccc2c1)NC(=O)[C@H]1CC[C@H](CNC(=O)CN2CCN(CC(=O)O)CCN(CC(=O)O)CCN(CC(=O)O)CC2)CC1)C(=O)O)C(=O)O | shake flask | water | – | logP | -1.01
